Measurements as given in ChEMBL document CHEMBL1212911, “Identification of potent and selective amidobipyridyl inhibitors of protein kinase D” (J Med Chem, 2010).

How the values were obtained:
[1] = tested on: Caco-2; assay: Ratio of permeability from basolateral to apical side to apical to basolateral side in human Caco-2 cells; assay type: ADME, cell-based
[2] = molecular target: T1, Serine/threonine-protein kinase D1 (Homo sapiens, UniProt Q15139); assay: Inhibition of PKD1 assessed as inhibition of HDAC5 neuclear export
T1 sequence (Q15139 whole entry): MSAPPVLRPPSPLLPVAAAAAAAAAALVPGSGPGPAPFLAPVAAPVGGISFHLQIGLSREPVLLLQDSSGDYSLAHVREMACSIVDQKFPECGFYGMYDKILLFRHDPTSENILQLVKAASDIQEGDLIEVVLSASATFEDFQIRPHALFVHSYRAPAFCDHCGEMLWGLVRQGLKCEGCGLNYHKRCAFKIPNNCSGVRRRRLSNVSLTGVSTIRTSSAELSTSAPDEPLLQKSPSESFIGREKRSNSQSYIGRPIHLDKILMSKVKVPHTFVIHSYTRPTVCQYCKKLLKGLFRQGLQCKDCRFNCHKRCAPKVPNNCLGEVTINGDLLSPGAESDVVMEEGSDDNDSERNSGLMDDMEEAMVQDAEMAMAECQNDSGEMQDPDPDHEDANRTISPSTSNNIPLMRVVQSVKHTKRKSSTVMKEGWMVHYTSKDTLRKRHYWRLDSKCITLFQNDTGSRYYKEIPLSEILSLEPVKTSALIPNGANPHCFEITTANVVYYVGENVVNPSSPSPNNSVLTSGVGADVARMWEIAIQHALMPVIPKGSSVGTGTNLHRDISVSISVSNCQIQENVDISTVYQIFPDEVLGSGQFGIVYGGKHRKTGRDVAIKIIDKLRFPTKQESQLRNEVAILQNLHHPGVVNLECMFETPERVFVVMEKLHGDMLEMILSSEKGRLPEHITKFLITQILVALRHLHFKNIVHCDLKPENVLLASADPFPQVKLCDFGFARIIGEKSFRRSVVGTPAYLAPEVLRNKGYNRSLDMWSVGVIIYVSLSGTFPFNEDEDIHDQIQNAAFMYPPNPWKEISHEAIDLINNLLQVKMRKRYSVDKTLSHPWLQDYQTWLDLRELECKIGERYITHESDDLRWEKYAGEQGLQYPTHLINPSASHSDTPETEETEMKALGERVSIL
In short: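 Neonatal rat ventricular myocytes infected with adenovirus encoding GFP-HDAC5 and plated on gelatin-coated wells. Cells exposed to compound and stimulated with PGF2α for 2 h, then fixed. Cytoplasmic versus nuclear GFP intensity quantified by high-content imaging.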

[3] = molecular target: T2, Serine/threonine-protein kinase D2 (Homo sapiens, UniProt Q9BZL6); assay: Inhibition of PKD2 by TR-FRET assay
T2 sequence (Q9BZL6 whole entry): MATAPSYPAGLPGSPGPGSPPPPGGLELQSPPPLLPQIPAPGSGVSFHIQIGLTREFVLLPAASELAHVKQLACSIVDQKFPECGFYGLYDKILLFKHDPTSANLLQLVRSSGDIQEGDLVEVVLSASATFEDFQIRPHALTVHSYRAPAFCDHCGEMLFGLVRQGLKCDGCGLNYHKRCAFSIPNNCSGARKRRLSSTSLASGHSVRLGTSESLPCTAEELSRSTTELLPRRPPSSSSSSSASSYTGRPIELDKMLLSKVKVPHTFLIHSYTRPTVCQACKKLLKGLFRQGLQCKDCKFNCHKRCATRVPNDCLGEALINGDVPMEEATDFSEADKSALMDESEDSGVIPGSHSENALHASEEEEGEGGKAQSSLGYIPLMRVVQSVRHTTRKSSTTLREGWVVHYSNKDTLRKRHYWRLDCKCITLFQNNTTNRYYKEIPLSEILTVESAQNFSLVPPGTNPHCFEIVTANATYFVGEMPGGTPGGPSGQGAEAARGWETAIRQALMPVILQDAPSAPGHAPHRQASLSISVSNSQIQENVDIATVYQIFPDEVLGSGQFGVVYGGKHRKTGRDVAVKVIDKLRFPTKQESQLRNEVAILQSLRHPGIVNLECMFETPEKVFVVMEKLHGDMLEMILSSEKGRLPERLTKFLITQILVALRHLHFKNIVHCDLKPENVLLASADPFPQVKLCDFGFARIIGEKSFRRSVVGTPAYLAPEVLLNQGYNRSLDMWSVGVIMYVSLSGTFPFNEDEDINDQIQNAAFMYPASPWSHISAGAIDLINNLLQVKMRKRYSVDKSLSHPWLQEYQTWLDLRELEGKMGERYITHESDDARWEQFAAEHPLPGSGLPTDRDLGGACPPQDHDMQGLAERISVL

[4] = molecular target: T1, Serine/threonine-protein kinase D1; assay: Inhibition of PKD1 by TR-FRET assay
In short: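 Full-length wild-type PKD1 expressed and purified from Sf9 cells, 0.2 μg/mL, in 35 mM Tris-HCl pH 7.5, 5 mM MgCl2, 0.02% Tween-20, 20 μM ATP, 1 mM DTT. Reaction started with 2 μM biotinylated syntide-2 and run 50 min at room temperature. Stopped with EDTA plus europium anti-rabbit IgG, anti-phospho-syntide-2 antibody and streptavidin-APC. LANCE TR-FRET 665/615 ratio read after 1 h. 11-point curves in triplicate gave IC50.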

[5] = molecular target: T3, Protein kinase C epsilon type (Homo sapiens) (UniProt Q02156); assay: Inhibition of PKCepsilon; details: concentration not given here
T3 sequence (whole entry): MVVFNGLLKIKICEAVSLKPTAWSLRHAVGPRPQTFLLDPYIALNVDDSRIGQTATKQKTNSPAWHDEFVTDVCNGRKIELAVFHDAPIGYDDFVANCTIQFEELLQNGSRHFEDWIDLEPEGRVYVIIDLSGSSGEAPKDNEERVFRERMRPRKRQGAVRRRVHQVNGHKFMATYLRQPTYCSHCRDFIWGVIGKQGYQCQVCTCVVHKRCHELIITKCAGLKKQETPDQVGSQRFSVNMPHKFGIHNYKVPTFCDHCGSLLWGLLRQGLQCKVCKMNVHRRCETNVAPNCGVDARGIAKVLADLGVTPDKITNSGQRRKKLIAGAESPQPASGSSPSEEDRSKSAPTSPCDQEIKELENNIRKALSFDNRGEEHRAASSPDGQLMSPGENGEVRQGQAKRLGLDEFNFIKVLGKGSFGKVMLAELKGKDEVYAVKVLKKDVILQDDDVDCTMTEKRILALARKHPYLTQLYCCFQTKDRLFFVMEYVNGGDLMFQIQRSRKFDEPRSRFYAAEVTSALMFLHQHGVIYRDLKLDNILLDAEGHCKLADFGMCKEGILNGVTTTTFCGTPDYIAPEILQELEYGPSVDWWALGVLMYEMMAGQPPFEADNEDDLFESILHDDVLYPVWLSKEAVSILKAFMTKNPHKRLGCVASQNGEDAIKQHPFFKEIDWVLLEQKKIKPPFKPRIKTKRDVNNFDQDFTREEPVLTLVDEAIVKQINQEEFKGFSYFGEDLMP

[6] = molecular target: Calcium/calmodulin-dependent protein kinase type 1D (Homo sapiens) (UniProt Q8IU85); assay: Inhibition of CaMK1delta; details: concentration not given here
In short: (§1)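 Selectivity screen run externally (Invitrogen SelectScreen). Percent inhibition measured at 1 μM compound, mean of 2 measurements.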

[7] = molecular target: Serine/threonine-protein kinase MARK1 (Homo sapiens) (UniProt Q9P0L2); assay: Inhibition of human MARK1; details: concentration not given here; in short: as §1
[8] = Half life in rats after 2 mg/kg intravenous dose; assay type: ADME, organism-based; parameters: dose 2 mg/kg, route intravenous; details: Sprague-Dawley, rat, in vivo
In short: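 Rats dosed iv 2 mg/kg (n = 2) or po 5 mg/kg (n = 3) in 10% NMP, 10% Cremophor, 80% pH 4.63 buffer. PK parameters derived from iv dosing, reported as mean ± SD.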

[9] = molecular target: Calcium/calmodulin-dependent protein kinase type II subunit delta (Homo sapiens) (UniProt Q13557); assay: Inhibition of human CaMK2delta; details: concentration not given here; in short: as §1
[10] = molecular target: G protein-coupled receptor kinase 5 (Homo sapiens) (UniProt P34947); assay: Inhibition of human GRK5; details: concentration not given here; in short: as §1
[11] = AUC (0 to 8 hrs) in Sprague-Dawley rat at 5 mg/kg, po; assay type: ADME, organism-based; parameters: time < 8 hr, dose 5 mg/kg, route oral; details: plasma
[12] = molecular target: Serine/threonine-protein kinase MARK2 (Homo sapiens) (UniProt Q7KZI7); assay: Inhibition of human MARK2; details: concentration not given here; in short: as §1
[13] = molecular target: T4, Calcium/calmodulin-dependent protein kinase type IV (Homo sapiens) (UniProt Q16566); assay: Inhibition of human CaMK4; details: concentration not given here; in short: as §1
T4 sequence (whole entry): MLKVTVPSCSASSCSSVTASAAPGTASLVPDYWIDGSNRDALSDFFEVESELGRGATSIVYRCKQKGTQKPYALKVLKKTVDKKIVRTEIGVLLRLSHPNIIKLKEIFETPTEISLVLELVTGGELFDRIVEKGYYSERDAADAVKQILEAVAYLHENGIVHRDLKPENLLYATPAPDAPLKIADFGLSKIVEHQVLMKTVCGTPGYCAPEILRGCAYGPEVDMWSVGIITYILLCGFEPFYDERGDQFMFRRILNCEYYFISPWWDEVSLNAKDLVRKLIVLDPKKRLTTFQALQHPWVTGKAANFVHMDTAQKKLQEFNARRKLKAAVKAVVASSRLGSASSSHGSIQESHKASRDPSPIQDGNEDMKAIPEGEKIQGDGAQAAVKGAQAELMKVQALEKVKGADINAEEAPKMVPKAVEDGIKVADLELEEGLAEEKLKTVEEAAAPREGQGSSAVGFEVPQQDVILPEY

[14] = molecular target: Protein kinase C delta type (Homo sapiens) (UniProt Q05655); assay: Inhibition of human PKCdelta; details: concentration not given here; in short: as §1
Sequence of Protein kinase C delta type (Homo sapiens) (Q05655 whole entry, looked up): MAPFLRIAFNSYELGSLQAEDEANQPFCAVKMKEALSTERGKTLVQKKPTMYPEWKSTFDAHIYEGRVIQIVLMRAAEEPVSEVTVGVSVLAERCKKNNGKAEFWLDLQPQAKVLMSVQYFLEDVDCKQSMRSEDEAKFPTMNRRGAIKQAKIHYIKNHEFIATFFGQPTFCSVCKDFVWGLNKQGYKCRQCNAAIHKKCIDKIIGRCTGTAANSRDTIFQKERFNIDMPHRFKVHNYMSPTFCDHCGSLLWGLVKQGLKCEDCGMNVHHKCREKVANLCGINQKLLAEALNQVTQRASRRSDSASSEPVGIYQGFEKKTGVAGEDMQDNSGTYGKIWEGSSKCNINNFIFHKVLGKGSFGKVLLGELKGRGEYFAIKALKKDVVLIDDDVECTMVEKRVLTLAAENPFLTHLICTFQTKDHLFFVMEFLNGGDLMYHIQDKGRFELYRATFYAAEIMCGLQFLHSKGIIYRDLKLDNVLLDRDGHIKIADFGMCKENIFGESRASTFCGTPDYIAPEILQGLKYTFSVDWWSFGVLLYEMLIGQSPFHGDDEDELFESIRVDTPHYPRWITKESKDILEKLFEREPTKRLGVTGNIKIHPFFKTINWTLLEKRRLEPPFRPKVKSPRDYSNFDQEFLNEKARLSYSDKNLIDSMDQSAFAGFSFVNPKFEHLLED

Sequence of Serine/threonine-protein kinase MARK2 (Homo sapiens) (Q7KZI7 whole entry): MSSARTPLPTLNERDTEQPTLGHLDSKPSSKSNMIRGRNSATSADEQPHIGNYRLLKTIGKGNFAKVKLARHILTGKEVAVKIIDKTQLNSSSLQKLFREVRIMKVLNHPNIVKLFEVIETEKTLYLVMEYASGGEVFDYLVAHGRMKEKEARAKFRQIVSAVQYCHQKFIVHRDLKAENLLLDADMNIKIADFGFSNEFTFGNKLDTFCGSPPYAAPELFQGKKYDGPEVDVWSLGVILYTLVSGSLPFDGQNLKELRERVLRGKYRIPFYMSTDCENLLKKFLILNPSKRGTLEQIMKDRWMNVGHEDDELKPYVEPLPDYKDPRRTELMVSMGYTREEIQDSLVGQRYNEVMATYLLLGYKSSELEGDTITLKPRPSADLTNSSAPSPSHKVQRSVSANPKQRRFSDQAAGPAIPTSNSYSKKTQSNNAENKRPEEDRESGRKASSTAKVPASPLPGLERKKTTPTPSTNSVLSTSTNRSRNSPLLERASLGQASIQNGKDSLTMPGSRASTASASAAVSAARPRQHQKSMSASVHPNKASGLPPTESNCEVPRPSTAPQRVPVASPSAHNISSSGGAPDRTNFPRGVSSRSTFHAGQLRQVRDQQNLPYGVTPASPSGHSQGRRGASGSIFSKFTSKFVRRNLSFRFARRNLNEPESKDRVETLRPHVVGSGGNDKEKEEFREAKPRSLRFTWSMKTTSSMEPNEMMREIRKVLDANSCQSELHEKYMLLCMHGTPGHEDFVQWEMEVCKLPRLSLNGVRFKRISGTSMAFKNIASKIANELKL
Sequence of Calcium/calmodulin-dependent protein kinase type 1D (Homo sapiens) (Q8IU85 whole entry, looked up): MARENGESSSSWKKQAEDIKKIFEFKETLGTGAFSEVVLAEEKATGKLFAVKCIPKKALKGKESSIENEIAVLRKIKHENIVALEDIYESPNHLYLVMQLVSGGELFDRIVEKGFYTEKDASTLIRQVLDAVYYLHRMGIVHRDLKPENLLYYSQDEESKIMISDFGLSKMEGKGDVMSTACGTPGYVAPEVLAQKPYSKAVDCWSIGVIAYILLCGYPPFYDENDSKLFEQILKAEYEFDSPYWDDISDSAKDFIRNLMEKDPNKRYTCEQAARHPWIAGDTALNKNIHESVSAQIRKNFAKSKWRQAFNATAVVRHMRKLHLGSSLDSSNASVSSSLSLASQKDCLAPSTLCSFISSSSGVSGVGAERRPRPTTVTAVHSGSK
Sequence of Calcium/calmodulin-dependent protein kinase type II subunit delta (Homo sapiens) (Q13557 whole entry): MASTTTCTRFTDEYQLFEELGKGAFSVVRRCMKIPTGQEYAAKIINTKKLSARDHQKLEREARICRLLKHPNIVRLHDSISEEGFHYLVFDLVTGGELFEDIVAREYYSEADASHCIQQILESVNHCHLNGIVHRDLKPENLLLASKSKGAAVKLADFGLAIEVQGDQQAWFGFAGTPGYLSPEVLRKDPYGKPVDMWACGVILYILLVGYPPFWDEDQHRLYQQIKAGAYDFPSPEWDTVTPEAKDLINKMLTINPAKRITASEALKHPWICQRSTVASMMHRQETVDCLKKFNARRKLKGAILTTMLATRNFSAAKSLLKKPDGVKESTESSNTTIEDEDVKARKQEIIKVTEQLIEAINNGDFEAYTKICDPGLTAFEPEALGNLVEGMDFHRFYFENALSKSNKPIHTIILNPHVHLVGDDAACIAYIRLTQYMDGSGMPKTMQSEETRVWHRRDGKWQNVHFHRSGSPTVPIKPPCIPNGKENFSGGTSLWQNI
Sequence of Serine/threonine-protein kinase MARK1 (Homo sapiens) (Q9P0L2 whole entry, looked up): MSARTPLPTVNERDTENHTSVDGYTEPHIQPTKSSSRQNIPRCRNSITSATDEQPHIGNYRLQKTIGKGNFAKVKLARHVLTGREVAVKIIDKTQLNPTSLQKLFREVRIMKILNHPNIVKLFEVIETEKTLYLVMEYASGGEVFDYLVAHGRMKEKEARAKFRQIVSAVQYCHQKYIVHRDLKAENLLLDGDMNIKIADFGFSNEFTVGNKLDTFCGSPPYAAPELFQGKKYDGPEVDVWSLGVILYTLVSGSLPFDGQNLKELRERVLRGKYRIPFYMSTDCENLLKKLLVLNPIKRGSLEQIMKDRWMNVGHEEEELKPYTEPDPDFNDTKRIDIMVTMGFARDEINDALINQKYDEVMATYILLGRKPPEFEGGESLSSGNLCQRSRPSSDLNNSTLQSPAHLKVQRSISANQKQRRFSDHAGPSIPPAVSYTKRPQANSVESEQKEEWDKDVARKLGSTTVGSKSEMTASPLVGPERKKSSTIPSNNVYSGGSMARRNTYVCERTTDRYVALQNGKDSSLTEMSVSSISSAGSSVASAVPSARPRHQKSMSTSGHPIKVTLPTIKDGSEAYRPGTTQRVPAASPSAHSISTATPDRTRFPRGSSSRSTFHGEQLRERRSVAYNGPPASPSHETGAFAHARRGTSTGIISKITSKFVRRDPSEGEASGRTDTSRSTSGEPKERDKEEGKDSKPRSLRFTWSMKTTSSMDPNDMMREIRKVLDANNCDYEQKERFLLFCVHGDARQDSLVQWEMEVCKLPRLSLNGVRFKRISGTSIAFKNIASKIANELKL
Sequence of G protein-coupled receptor kinase 5 (Homo sapiens) (P34947 whole entry, looked up): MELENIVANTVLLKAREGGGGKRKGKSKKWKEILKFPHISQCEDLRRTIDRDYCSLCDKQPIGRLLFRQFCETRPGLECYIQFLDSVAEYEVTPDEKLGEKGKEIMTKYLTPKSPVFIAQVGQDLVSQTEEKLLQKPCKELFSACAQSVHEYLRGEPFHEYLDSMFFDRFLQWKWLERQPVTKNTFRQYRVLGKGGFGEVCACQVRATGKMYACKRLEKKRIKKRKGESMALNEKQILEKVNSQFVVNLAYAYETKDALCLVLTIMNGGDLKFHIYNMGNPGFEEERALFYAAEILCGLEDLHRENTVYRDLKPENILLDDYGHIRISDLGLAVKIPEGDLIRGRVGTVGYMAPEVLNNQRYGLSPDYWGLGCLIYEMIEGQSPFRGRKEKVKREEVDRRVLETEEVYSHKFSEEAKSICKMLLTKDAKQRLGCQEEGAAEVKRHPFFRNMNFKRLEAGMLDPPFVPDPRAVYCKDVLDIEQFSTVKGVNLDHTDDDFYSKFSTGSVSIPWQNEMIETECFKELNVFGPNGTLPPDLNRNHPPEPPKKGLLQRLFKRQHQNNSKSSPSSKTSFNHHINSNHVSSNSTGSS

Ratio [1] | EC50 [2] [nM] | IC50 [3] [nM] | IC50 [4] [nM] | inhibition [5] [%] | inhibition [6] [%] | inhibition [7] [%] | half-life [8] [min] | inhibition [9] [%] | inhibition [10] [%] | AUC(0-t) at 8 h [11] [µM·h] | inhibition [12] [%] | inhibition [13] [%] | inhibition [14] [%] | SMILES
0.44 | 66 | 130 | 18 |  |  |  |  |  |  |  |  |  |  | N#Cc1cc(-c2ccnc(NC3CCCCC3)c2)nc(N2CCNCC2)c1
 |  |  |  | 34 | 11 | 82 | 312 | 80 | 5 | 0.19 | 83 | 1 | 51 | c1cc2c(N3CCNCC3)nc(-c3ccnc(NC4CCCCC4)c3)cc2cn1
